Data reported in ChEMBL document CHEMBL1142242, “Indanylacetic acid derivatives carrying 4-thiazolyl-phenoxy tail groups, a new class of potent PPAR alpha/gamma/delta pan agonists: synthesis, structure-activity relationship, and in vivo efficacy” (J Med Chem, 2007).

Columns and labels:
[1] = molecular target: T1, Peroxisome proliferator-activated receptor gamma (Mus musculus, UniProt P37238); test: Agonist activity at PPAR gamma in mouse 3T3L1 cells assessed as increase in insulin receptor by IRBA; format: functional, cell-based, 3T3-L1
T1 sequence (P37238 whole entry): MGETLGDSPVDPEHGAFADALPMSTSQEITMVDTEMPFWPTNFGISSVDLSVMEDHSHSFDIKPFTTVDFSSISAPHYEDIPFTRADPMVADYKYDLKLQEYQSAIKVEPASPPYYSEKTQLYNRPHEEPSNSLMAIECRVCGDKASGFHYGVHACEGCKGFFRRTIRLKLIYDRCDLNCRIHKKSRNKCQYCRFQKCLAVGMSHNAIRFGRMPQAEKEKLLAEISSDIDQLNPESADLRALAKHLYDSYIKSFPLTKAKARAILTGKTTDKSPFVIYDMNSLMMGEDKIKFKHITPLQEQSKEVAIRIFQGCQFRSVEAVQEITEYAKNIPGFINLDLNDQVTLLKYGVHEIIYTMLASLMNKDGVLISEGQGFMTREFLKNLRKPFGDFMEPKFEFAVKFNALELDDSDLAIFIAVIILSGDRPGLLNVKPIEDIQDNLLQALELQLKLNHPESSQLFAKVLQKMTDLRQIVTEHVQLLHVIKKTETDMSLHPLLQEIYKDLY

[2] = molecular target: T2, Peroxisome proliferator-activated receptor delta (Homo sapiens, UniProt Q03181); test: Agonist activity at human PPAR delta by FRET assay; format: functional
T2 sequence (Q03181 whole entry): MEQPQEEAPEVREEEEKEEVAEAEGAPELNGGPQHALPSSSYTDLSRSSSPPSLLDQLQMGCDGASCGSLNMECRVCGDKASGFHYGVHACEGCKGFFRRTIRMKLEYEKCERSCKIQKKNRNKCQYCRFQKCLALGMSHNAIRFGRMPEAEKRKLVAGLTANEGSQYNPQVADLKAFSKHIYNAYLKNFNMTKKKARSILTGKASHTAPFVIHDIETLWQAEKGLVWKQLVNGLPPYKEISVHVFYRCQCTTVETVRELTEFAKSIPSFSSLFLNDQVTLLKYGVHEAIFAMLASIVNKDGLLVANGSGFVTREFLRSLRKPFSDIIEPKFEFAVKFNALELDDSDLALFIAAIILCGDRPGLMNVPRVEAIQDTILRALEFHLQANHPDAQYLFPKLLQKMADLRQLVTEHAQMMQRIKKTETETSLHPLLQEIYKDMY

[3] = molecular target: T3, Peroxisome proliferator-activated receptor alpha (Homo sapiens, UniProt Q07869); test: Agonist activity at human PPAR alpha by FRET assay; format: functional
T3 sequence (Q07869 whole entry): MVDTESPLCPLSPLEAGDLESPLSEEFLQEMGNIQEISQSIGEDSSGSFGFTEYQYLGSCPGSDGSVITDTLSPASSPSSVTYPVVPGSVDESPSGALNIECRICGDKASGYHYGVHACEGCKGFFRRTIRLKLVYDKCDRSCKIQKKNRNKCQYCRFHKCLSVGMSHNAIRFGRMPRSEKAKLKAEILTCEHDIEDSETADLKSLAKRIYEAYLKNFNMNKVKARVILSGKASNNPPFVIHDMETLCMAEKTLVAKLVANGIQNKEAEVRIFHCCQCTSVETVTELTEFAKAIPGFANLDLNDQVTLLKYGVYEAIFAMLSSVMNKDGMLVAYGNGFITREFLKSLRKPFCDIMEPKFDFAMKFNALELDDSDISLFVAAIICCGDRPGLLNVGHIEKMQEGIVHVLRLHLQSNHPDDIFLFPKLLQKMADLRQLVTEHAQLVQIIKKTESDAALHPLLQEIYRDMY
Procedure, shortened: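 Human PPARα ligand binding domain (GST-tagged) association with biotin-labeled co-activator CBP; Eu-labeled anti-GST antibody and streptavidin-APC; incubated 2 h at rt in buffer with or without compound; fluorescence read at 615 or 655 nm emission, 340 nm excitation.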

SMILES | EC50 [1] [µM] | EC50 [2] [µM] | EC50 [3] [µM]
O=C(O)C[C@@H]1CCc2cc(OCCCOc3ccc4c(c3)ONC4(O)C(F)(F)F)ccc21 (stereo partly specified) | 5 | 0.067 | > 10
O=C(O)C[C@@H]1CCc2cc(OCCCOc3ccc(-c4cccnc4)cc3)ccc21 | 0.55 | 0.0023 | 1.69
COc1cc(-c2nc(C)c(C)s2)ccc1OCCCOc1ccc2c(c1)CC[C@H]2CC(=O)O | 0.033 | 0.004 | 0.083
CCCc1cc(-c2nc(C)c(C(=O)N(C)C)s2)ccc1OCCCOc1ccc2c(c1)CC[C@H]2CC(=O)O | 0.017 | 0.0044 | 0.14
O=C(O)C[C@@H]1CCc2cc(OCCCOc3ccc4[nH]ccc4c3)ccc21 | 1.8 | 0.024 | > 10
CCCc1cc(-c2nc(OCC)cs2)ccc1OCCCOc1ccc2c(c1)CC[C@H]2CC(=O)O | 0.041 | 0.002 | 0.105
CCOc1csc(-c2ccc(OCCCOc3ccc4c(c3)CC[C@H]4CC(=O)O)cc2)n1 | 0.753 | 0.0012 | 0.1
COc1ccncc1-c1ccc(OCCCOc2ccc3c(c2)CC[C@H]3CC(=O)O)cc1 | 0.485 | 0.043 | > 10
CCOc1cc(C)ccc1OCCCOc1ccc2c(c1)CC[C@H]2CC(=O)O | 1.24 | 0.0022 | > 10
O=C(O)C[C@@H]1CCc2cc(OCCCOc3ccc(-c4cncnc4)cc3)ccc21 | 0.97 | 0.011 | 7.28
Cc1cc2cc(OCCCOc3ccc4c(c3)CC[C@H]4CC(=O)O)ccc2[nH]1 | 3.65 | 0.067 | > 10
CCc1ccc(OCCCOc2ccc3c(c2)CC[C@H]3CC(=O)O)cc1 | 6.2 | 0.0089 | 1.98
CCCc1cc(-c2nccs2)ccc1OCCCOc1ccc2c(c1)CC[C@H]2CC(=O)O | 0.048 | 0.0016 | 0.111
COc1cc(-c2nc(C(F)(F)F)cs2)ccc1OCCCOc1ccc2c(c1)CC[C@H]2CC(=O)O | 0.327 | 0.0029 | 0.437
COc1cc(-c2nc3c(s2)CCC3)ccc1OCCCOc1ccc2c(c1)CC[C@H]2CC(=O)O | 0.116 | 0.0041 | 0.053
COc1cccc(OCCCOc2ccc3c(c2)CC[C@H]3CC(=O)O)c1 | – | 0.117 | > 10
CCCc1cc(-c2nc(CC(=O)O)cs2)ccc1OCCCOc1ccc2c(c1)CC[C@H]2CC(=O)O | 0.027 | 0.0046 | 2.48
CCCc1cc(-c2nc3c(s2)CCC3)ccc1OCCCOc1ccc2c(c1)CC[C@H]2CC(=O)O | 0.094 | 0.0035 | 0.328
Cc1noc2cc(OCCCOc3ccc4c(c3)CC[C@H]4CC(=O)O)ccc12 | 3.66 | 0.016 | > 10
CCOc1csc(-c2ccc(OCCCOc3ccc4c(c3)CC[C@H]4CC(=O)O)c(OC)c2)n1 | 0.92 | 0.0034 | 1.35
O=C(O)C[C@@H]1CCc2cc(OCCCOc3ccc(OC(F)(F)F)cc3)ccc21 | 1.02 | 0.013 | 6.8
COc1cc(-c2nc(C)c(C(C)=O)s2)ccc1OCCCOc1ccc2c(c1)CC[C@H]2CC(=O)O | 0.049 | 0.0034 | 0.56
CCCc1cc(Oc2ccccc2)ccc1OCCCOc1ccc2c(c1)CC[C@H]2CC(=O)O | – | 0.0019 | > 10
Cc1nc(-c2ccc(OCCCOc3ccc4c(c3)CC[C@H]4CC(=O)O)cc2)sc1C | 0.28 | 0.0029 | 1.25
CCOc1nc(-c2ccc(OCCCOc3ccc4c(c3)CC[C@H]4CC(=O)O)c(OC)c2)sc1CC | 0.362 | 0.0054 | 0.52
COc1ncc(-c2ccc(OCCCOc3ccc4c(c3)CC[C@H]4CC(=O)O)cc2)c(OC)n1 | 0.3 | 0.0056 | > 10

SMILES | EC50 [1] [µM] | EC50 [2] [µM] | EC50 [3] [µM]
O=C(O)C[C@@H]1CCc2cc(OCCCOc3ccc(-n4cncn4)cc3)ccc21 | – | – | > 10
COc1cc(-c2nc3c(s2)CCCC3)ccc1OCCCOc1ccc2c(c1)CC[C@H]2CC(=O)O | 0.084 | 0.0033 | 0.044
CC(=O)Nc1cc(-n2ccnn2)ccc1OCCCOc1ccc2c(c1)CC[C@H]2CC(=O)O | 5.6 | – | 9.2
O=C(O)C[C@@H]1CCc2cc(OCCCOc3ccc(C(F)(F)F)cc3)ccc21 | 5.58 | 0.0042 | 1.61
CCCc1cc(-c2nc(OC(C)C)cs2)ccc1OCCCOc1ccc2c(c1)CC[C@H]2CC(=O)O | 0.045 | 0.0023 | 0.047
COc1cc(-c2nc(OC(C)C)cs2)ccc1OCCCOc1ccc2c(c1)CC[C@H]2CC(=O)O | 0.044 | 0.003 | 0.18
O=C(O)C[C@@H]1CCc2cc(OCCCOc3ccc4cnoc4c3)ccc21 | > 10 | 0.828 | > 10
CCCc1c(OCCCOc2ccc3c(c2)CC[C@H]3CC(=O)O)ccc2[nH]ccc12 | 0.46 | 0.0062 | > 10
CCCc1cc(C#N)ccc1OCCCOc1ccc2c(c1)CC[C@H]2CC(=O)O | 0.57 | 0.025 | 3.95
Cc1noc2c(C)c(OCCCOc3ccc4c(c3)CC[C@H]4CC(=O)O)ccc12 | 0.29 | 0.0081 | > 10
O=C(O)C[C@@H]1CCc2cc(OCCCOc3ccc4cc[nH]c4c3)ccc21 | > 10 | 0.019 | > 10
Cc1ccc(OCCCOc2ccc3c(c2)CC[C@H]3CC(=O)O)cc1C | > 10 | 0.067 | > 10
Cc1cccc(OCCCOc2ccc3c(c2)CC[C@H]3CC(=O)O)c1 | 8 | 0.056 | > 10
Cc1ccc(OCCCOc2ccc3c(c2)CC[C@H]3CC(=O)O)c(C)c1 | 2.18 | 0.0046 | 9.36
COc1csc(-c2ccc(OCCCOc3ccc4c(c3)CC[C@H]4CC(=O)O)cc2)n1 | 0.3 | 0.0013 | 5.8
COc1cc(-c2nc(C)cs2)ccc1OCCCOc1ccc2c(c1)CC[C@H]2CC(=O)O | 0.96 | 0.0027 | 0.268
CCCc1c(OCCCOc2ccc3c(c2)CC[C@H]3CC(=O)O)ccc2c(C)noc12 | 0.173 | 0.0021 | > 10
COc1cc(-c2nc3c(s2)CCCO3)ccc1OCCCOc1ccc2c(c1)CC[C@H]2CC(=O)O | 0.181 | 0.0013 | 0.328
O=C(O)C[C@@H]1CCc2cc(OCCCOc3ccc(-c4ccc(C(F)(F)F)cn4)cc3)ccc21 | 1.8 | 0.00095 | 2.9
Cc1nc(-c2ccc(OCCCOc3ccc4c(c3)CC[C@H]4CC(=O)O)cc2)sc1C(=O)O | 0.312 | 0.218 | 10
Cn1ccc2cc(OCCCOc3ccc4c(c3)CC[C@H]4CC(=O)O)ccc21 | 1.03 | 0.04 | 6.7
COc1cc(-c2nccs2)ccc1OCCCOc1ccc2c(c1)CC[C@H]2CC(=O)O | 0.374 | – | 0.255
COc1cc(-c2nc(C)c(C(=O)N(C)C)s2)ccc1OCCCOc1ccc2c(c1)CC[C@H]2CC(=O)O | – | 0.0021 | 0.803
CCCc1cc(C(F)(F)F)ccc1OCCCOc1ccc2c(c1)CC[C@H]2CC(=O)O | – | 0.0016 | 1.14
O=C(O)C[C@@H]1CCc2cc(OCCCOc3ccc(-c4ccccc4)cc3)ccc21 | – | 0.043 | > 10
COc1cc(-c2nc3ccccc3s2)ccc1OCCCOc1ccc2c(c1)CC[C@H]2CC(=O)O | – | 0.0052 | 0.526
